By MIC is commonly meant the least concentration at which growth counts as inhibited. Lower therefore signals greater potency.

Assay [1] concerns Nakaseomyces glabratus. Put plainly: Inhibitory effect on Candida glabrata YEM75 WT Strain. Format: functional. The method in brief:
(§1)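 For C. glabrata strains, MICs were determined by serial dilution in RPMI medium and read after 48 h. MIC is the lowest concentration giving turbidity ≤20% of the control culture.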

Assay [2] relates to Nakaseomyces glabratus. Put plainly: Inhibitory effect on Candida glabrata YEM88 CgCDR1 CgCDR2up Strain. The assay is classed as functional. The essentials:
as §1

Assay [3] has as its system Candida albicans. Put plainly: Inhibitory effect on Candida albicans YEM12 Strain. The assay is classed as functional. The essentials: (§2)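 MICs were determined by serial dilution in RPMI medium. MIC is the lowest concentration giving culture turbidity ≤20% of the control culture.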
For assay [4], the system named is Candida albicans. Put plainly: Inhibitory effect on Candida albicans YEM13 BENup Strain. The assay is classed as functional. The method in brief: as §2
The test system of assay [5] is Candida albicans. Put plainly: Inhibitory effect on Candida albicans YEM15 CDR1CDR2up Strain. The assay is classed as functional. The method in brief: as §2
Assay [6] has as its system Candida albicans. Put plainly: Inhibitory effect on Candida albicans wild type YEM14 Strain. Format: functional. The essentials: as §2
In assay [7] the test system is Candida albicans. Put plainly: Inhibitory effect on Candida albicans wild type YEM30 Strain. Format: functional. The method in brief: as §2
The target in assay [8] is T1, Dihydrofolate reductase (Rattus norvegicus, UniProt Q920D2).
T1 sequence (Q920D2 whole entry): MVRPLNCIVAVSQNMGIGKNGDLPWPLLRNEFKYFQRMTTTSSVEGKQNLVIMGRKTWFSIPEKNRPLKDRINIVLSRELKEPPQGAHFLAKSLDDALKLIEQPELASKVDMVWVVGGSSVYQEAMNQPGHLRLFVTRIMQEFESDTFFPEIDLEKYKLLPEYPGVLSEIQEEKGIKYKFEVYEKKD
Put plainly: (§3) Inhibitory activity against cell free dihydrofolate reductase (DHFR) from rat. As to conditions: read-out: I50.

Assay [9] has as its target T2, Dihydrofolate reductase (Candida albicans, UniProt P22906).
T2 sequence (P22906 whole entry): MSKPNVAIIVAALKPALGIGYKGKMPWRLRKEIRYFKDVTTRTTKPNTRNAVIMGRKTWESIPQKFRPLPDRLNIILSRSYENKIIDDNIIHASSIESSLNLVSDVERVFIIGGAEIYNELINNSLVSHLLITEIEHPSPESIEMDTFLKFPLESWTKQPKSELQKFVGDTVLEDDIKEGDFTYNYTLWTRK
Put plainly: Inhibitory activity against cell free dihydrofolate reductase (DHFR) from Candida albicans. The note with it: read-out: I50.

Assay [10] deals with Nakaseomyces glabratus. Put plainly: Inhibitory effect on Candida glabrata YEM216 pCDR1pCDR2pBEN YEM75 WT Strain. Format: functional. The essentials: as §1
Assay [11] has as its system Candida albicans. Put plainly: Inhibitory effect on Candida albicans YEM27 quad deletion Strain. The assay is classed as functional. The method in brief:
as §2

Assay [12] has as its target Dihydrofolate reductase (Mycobacterium lufu). Put plainly: Inhibitory activity against cell free dihydrofolate reductase (DHFR) from Mycobacterium lufu.
In assay [13] the target is T1, Dihydrofolate reductase. The assay is described as §3. As to conditions: read-out: I50. The essentials:
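Commercially sourced rat DHFR was preincubated 5 min at 25 °C with 0.1 mM NADPH and varying inhibitor in 0.1 M Tris, pH 7.24. The reaction was started with 0.03 mM dihydrofolate and followed as the fall in absorbance at 340 nm over time. I50 was taken as the inhibitor concentration halving reaction velocity, fitted by nonlinear regression.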
This is another data set of the same source.

Assay [14] can be described thus: Inhibitory activity against dihydropteroic acid synthase (SYN) from Mycobacterium lufu (DDS sensitive). As to conditions: read-out: I50.
The target of assay [15] is T3, Dihydropteroate synthetase, putative (Plasmodium berghei str. ANKA) (UniProt A0A113T0T6).
T3 sequence (whole entry): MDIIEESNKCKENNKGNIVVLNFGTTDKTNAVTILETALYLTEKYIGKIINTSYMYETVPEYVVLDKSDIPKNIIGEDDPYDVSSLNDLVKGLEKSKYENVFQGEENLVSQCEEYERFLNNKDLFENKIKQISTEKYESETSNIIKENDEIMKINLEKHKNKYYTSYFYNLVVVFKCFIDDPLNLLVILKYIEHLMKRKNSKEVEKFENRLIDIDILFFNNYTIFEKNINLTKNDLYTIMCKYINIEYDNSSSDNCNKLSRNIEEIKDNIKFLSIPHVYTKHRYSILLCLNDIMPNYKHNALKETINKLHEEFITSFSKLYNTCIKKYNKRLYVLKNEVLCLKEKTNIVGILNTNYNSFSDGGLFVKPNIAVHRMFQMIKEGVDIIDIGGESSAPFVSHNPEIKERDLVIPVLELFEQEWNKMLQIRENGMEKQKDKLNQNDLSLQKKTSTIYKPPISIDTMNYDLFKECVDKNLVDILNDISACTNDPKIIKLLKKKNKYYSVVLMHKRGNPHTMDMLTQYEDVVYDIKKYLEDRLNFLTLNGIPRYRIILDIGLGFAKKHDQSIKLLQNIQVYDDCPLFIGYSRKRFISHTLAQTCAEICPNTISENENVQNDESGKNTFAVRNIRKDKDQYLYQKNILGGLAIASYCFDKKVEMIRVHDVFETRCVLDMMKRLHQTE
Put plainly: Inhibitory activity against dihydropteroic acid synthase (SYN) from Plasmodium berghei.

Assay [16] is described as follows: Inhibitory activity against dihydropteroic acid synthase (SYN) from candida albicans. The note with it: read-out: I50. The method in brief: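 Partially purified SYN extract was prepared from C. albicans ATCC 11651 and incubated with sulfones at pH 8.4. Periodic samples were quenched with trichloroacetic acid, and folate formed was quantified by bioassay with folate-requiring Streptococcus faecium. I50 is the concentration giving a 50% decrease in dihydropteroic acid production versus the uninhibited control.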

Assay [17] can be described thus: Inhibitory activity against dihydropteroic acid synthase (SYN) from Escherichia coli. The note with it: read-out: I50.
Assay [18] is described as follows: Inhibitory activity against dihydropteroic acid synthase (SYN) from Mycobacterium lufu (DDS resistant). As to conditions: read-out: I50.
Assay [19] relates to Nakaseomyces glabratus. Put plainly: IInhibitory effect on Candida glabrata YEM75 WT Strain. Format: functional. The method in brief: as §1

Converted amounts (≈) assume the structure as drawn.

Consider `COc1ccc(Cc2cnc(N)nc2N)cc1OCCCCN1C(=O)c2ccccc2C1=O`, for which the MIC in the assay with Nakaseomyces glabratus [1], in the assay on Nakaseomyces glabratus [2], with Candida albicans [3], in the assay on Candida albicans [4], in the assay with Candida albicans [5] and against Candida albicans [6] was over 64 µg/mL throughout. Moreover, the MIC with Candida albicans [7], in the assay with Nakaseomyces glabratus [10] and against Candida albicans [11] was over 64 µg/mL throughout. Also, the IC50 on Dihydrofolate reductase [8] was 1760 nM; at Dihydrofolate reductase [9] it was 61 nM.

For `Nc1ncc(NCc2ccccc2)c(N)n1`, the IC50 on Dihydrofolate reductase [8] came out at 58200 nM; on Dihydrofolate reductase [9] it was 7940 nM. In addition, the I50 in assay [12] amounted to 105 uM l-1.

For the compound `COc1cc(OC)cc(N2C3CCC2CC(c2cnc(N)nc2N)C3)c1` (configuration not stated), the MIC was 4 µg/mL (≈ 11.3 µM) against Nakaseomyces glabratus [1]; 32 µg/mL (≈ 90 µM) with Nakaseomyces glabratus [2]; 16 µg/mL (≈ 45 µM) in the assay with Candida albicans [3]; over 64 µg/mL against Candida albicans [4]; over 64 µg/mL in the assay on Candida albicans [5]; 64 µg/mL (≈ 180 µM) in the assay on Candida albicans [6]. Besides, the MIC amounted to 32 µg/mL (≈ 90 µM) with Candida albicans [7], 4 µg/mL (≈ 11.3 µM) with Nakaseomyces glabratus [10] and 1 µg/mL (≈ 2.81 µM) against Candida albicans [11]. The IC50 amounted to 84 nM at Dihydrofolate reductase [13] and 26 nM on Dihydrofolate reductase [9].

`Nc1ncc(OCc2cccc3ccccc23)c(N)n1`: the minimal inhibitory concentration (MIC) in the assay with Nakaseomyces glabratus [1] is 16 µg/mL (≈ 60.1 µM); with Nakaseomyces glabratus [2] it was 64 µg/mL (≈ 240 µM); with Candida albicans [3] it was 32 µg/mL (≈ 120 µM); with Candida albicans [4], over 64 µg/mL; with Candida albicans [5] it was over 64 µg/mL; in the assay on Candida albicans [6] it was over 64 µg/mL. In addition, the MIC is over 64 µg/mL in the assay on Candida albicans [7], 16 µg/mL (≈ 60.1 µM) with Nakaseomyces glabratus [10] and 32 µg/mL (≈ 120 µM) in the assay with Candida albicans [11]. In addition, the values for the IC50 on Dihydrofolate reductase [8] and on Dihydrofolate reductase [9] were 2630 nM and 430 nM, respectively.

In the case of `Nc1ccc(S(=O)(=O)c2ccc(O)cc2)cc1`, the IC50 in assay [14] stood at 1500 nM; in [16], 2400 nM; in assay [17] it was 34900 nM; in [18], 1610 nM. The same compound showed an I50 in [15] of 32.2 µM.

Regarding `NNC(=O)c1ccc(S(=O)(=O)c2ccc(N)cc2)cc1`, the values for the IC50 in [14], in assay [17] and in [18] were 12700 nM, 155000 nM and 9600 nM, respectively. The compound also yielded an I50 in [15] of 76.5 µM.

`COc1cc(Cc2cnc(N)nc2N)ccc1OCCNc1ccc(S(=O)(=O)c2ccc(N)cc2)cc1`: the MIC in the assay with Nakaseomyces glabratus [19], against Nakaseomyces glabratus [2], in the assay on Candida albicans [3], in the assay on Candida albicans [4], against Candida albicans [5] and in the assay on Candida albicans [6] was over 64 µg/mL in each case. For the same compound, the MIC with Candida albicans [7], in the assay with Nakaseomyces glabratus [10] and against Candida albicans [11] was over 64 µg/mL each time. In addition, the IC50 at Dihydrofolate reductase [8] was 7230 nM; at Dihydrofolate reductase [9], 340 nM.

As for `COc1cc(Cc2cnc(N)nc2N)ccc1OCCCCN1C(=O)c2ccccc2C1=O`, the MIC with Nakaseomyces glabratus [1], in the assay with Nakaseomyces glabratus [2], in the assay on Candida albicans [3], in the assay on Candida albicans [4], in the assay on Candida albicans [5] and with Candida albicans [6] was over 64 µg/mL each time. The MIC in the assay with Candida albicans [7], in the assay on Nakaseomyces glabratus [10] and with Candida albicans [11] was over 64 µg/mL in each case. Besides, the IC50 on Dihydrofolate reductase [8] turned out to be 1810 nM; at Dihydrofolate reductase [9], 31 nM.

The values above are taken from ChEMBL document CHEMBL1139439, “Folate-synthesizing enzyme system as target for development of inhibitors and inhibitor combinations against Candida albicans-synthesis and biological activity of new 2,4-diaminopyrimidines and 4'-substituted 4-aminodiphenyl sulfones” (J Med Chem, 2004).
